Compound activity (PubChem)
m5-HT2A agonist: activates the mouse 5-HT2A serotonin receptor | hit rate 0.66% among 360,000 | CHO-K1 mHTR2A beta-arrestin complementation, luminescence; percent of 30 µM serotonin response | P35363 | activation, % at 7.6 µM;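 active means activation above a run cutoff, the mean activation of all tested compounds plus 3 SD, cut at about 14% in these data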;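 further: 0% = plate median of compound wells and 100% = 30 µM serotonin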
Target sequence (P35363 whole entry, looked up): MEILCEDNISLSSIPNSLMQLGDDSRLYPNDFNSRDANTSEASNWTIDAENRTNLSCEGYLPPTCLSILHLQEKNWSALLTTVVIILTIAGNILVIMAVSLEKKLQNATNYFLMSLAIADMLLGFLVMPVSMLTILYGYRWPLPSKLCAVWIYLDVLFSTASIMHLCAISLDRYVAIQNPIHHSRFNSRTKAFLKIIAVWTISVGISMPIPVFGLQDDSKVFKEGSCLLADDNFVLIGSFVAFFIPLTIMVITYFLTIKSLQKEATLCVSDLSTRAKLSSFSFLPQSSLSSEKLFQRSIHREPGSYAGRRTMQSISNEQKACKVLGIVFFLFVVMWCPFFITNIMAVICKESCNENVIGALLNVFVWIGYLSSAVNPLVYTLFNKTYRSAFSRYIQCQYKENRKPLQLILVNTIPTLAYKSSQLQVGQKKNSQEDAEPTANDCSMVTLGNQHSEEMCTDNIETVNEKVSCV
Beta2AR agonist: agonists of human beta-2 adrenergic receptor inducing internalization | AID 504454 | hit rate 0.43% among 340,000 | response, % (test concentration not listed) | Am2.2-beta2AR cells, FAP receptor internalization, flow cytometry;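 active means response above a set limit, near 3 SD of response in nonfluorescent compounds, cut at about 42% in these data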
MC4R ag barr: agonists of human melanocortin 4 receptor (MC4R) beta-arrestin | P32245 | U2OS MC4R beta-arrestin complementation, luminescence; percent of melanotan II response, DMSO zero | activation, % at 8.9 µM | hit rate 0.98% among 360,000 | AID 540308;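 active means activation above a per-plate cutoff, the mean activation of sample wells on that plate plus 3 SD, cut at about 8% in these data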
TAAR1 agonist: human TAAR1 agonism; Q96RJ0; CHO RD-HGA16 TAAR1, Fluo-8 calcium fluorescence; vehicle wells 0%, saturating PEA agonist 100%; activation, % at 3 µM; hit rate 0.99% among 360,000; AID 624467;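 active means activation above the mean activation of all test compounds in the run plus 3 SD, cut at about 38% in these data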
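Benchmarks: low control DMSO, high control PEA (EC100); System: CHO RD-HGA16 cells carrying human TAAR1 plus Gα16; Detection: Fluo-8 fluorescence, 5 s baseline then 140 s kinetic read; Schedule: 17-24 h plating, Fluo-8 75 min 37 °C, 30 min RT; Read-out basis: % activation from peak over basal fluorescence ratio, DMSO-to-PEA scaled.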
MC4R antagonist: human MC4R antagonism in cAMP assay | inhibition, % at 6.5 µM | P32245 | hit rate 0.48% among 360,000 | MC4R-expressing cells, MTII-stimulated cAMP, LANCE TR-FRET;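 active means inhibition above its plate's cutoff, the mean of tested wells on that plate plus 3 SD, cut at about 29% in these data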;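 further: 0% = Melanotan II alone and 100% = Melanotan II plus saturating MCL0020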
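System: U2OS-MC4R stable cell line; Technique: Eu-cAMP/anti-cAMP TR-FRET, emission 671 nm; Repeats: single well per compound; Also added: Melanotan II; Dosing: one concentration, 6.5 µM nominal; Schedule: 30-min compound, 1-h challenge, 1-h detection, room temperature.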
TAAR1 antagonist: human TAAR1 antagonism | Q96RJ0 | CHO RD-HGA16 TAAR1, Fluo-8 calcium fluorescence, antagonist | inhibition, % at 3 µM | hit rate 1.5% among 360,000;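 active means inhibition above a per-plate cutoff, the mean inhibition of test compounds on that plate plus 3 SD, cut at about 49% in these data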;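 further: 0% = DMSO plus EC80 beta-PEA response and 100% = DMSO alone without agonist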
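Material: CHO RD-HGA16 cells bearing hTAAR1; compound dosing: one-point dosing, 3 µM nominal final; schedule: dye loading 75 min at 37 °C, then 30 min room temperature; measured by: calcium fluorescence with Fluo-8; control set: vehicle and agonist controls; replication: n of 1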
An asterisk follows results filed as active; x = no result given. An excerpt weighted towards active compounds, which were near 4.3% of everything screened.

SMILES	m5-HT2A agonist	Beta2AR agonist	MC4R ag barr	TAAR1 agonist	MC4R antagonist	TAAR1 antagonist
Nc1ccc2c3c(cccc13)-c1ccccc1-2	1	-970	0	82*	10	72*
O=C(NCC(c1ccco1)N1CCc2ccccc2C1)c1cccc(Br)c1 (configuration not stated)	1	-1	-3	38*	7	-1
COC(=O)c1cc2c(c3c4cc(F)ccc4n(S(=O)(=O)c4ccccc4)c13)C(=O)N(C)C2	x	x	x	0	x	-6
CCOC(CCNC(=O)c1cc(-c2cccs2)nc2ccccc12)OCC	2	3	-2	19	6	49*
CCCCOc1ccc2ccccc2c1C=O	5	1	0	9	4	18
CC1(Cc2ccccc2Cl)C(=O)Nc2cc(-c3ccccc3Cl)ccc21 (configuration not stated)	10	x	-1	2	1	51*
CC(C)(C)NCCC(O)c1cc(C(F)(F)F)nc2c(C(F)(F)F)cccc12 (configuration not stated)	5	9	-2	38*	-2	15
CS(=O)(=O)c1sc(C#N)c2c1C(=O)CC(c1ccccc1)C2 (configuration not stated)	-10	106*	-2	4	33*	73*
O=C(Nc1ccc(N2CCCC2)cc1)C(Cl)c1ccccc1 (configuration not stated)	2	76*	-2	x	-4	x
CCOC(=O)COc1ccc(/C=C/[N+](=O)[O-])c(OCC(=O)OCC)c1	-3	54*	-3	11	26	4
CN(Cc1c(F)cccc1Cl)C(=O)c1cccc(S(=O)(=O)N2CCN(Cc3ccccc3)CC2)c1	-4	-6	0	9	5	21
O=C(N[C@H](Cc1ccccc1)C(=O)N1CCCN(Cc2ccccc2F)CC1)[C@H]1O[C@@H](n2ccc(=O)[nH]c2=O)[C@H](O)[C@@H]1O	x	x	x	0	x	-28
CN(c1ccccc1)S(=O)(=O)c1cccc(NC(=O)CCNC(=O)c2ccccc2)c1	-2	4	-5	15	-1	54*
Cc1ccc(NC(=O)c2sc(N)nc2-c2ccccc2)cc1C	-6	-6	0	0	2	-13
CC1OC(OC2C(CO)OC(OCC3OC(OC(=O)[C@@]45CCC(C)(C)C[C@@H]4C4=CC[C@@H]6[C@@]7(C)CCC(OC8OCC(O)C(O)C8OC8OC(C)C(O)C(O)C8O)[C@@](C)(CO)C7CC[C@@]6(C)[C@]4(C)CC5)C(O)C(O)C3O)C(O)C2O)C(O)C(O)C1O (some centres not stated)	-4	7	-1	0	9	12
CCC(=O)NC(=S)Nc1ccc(NC(=O)COc2ccc(Cl)cc2Cl)cc1	-1	-4	18*	x	1	x
Cc1ccc2oc(=O)c(-c3ccc(O)cc3)c(C)c2c1	3	0	0	0	-21	-15
Oc1ccc(Oc2ccc3c(C(F)(F)F)cc(C(F)(F)F)nc3n2)cc1	6	-32	15*	4	14	-16
O=C(CCCCC(=O)NN=Cc1ccccc1O)NN=Cc1ccccc1O	1	1	2	44*	10	54*
Cc1ccc(S(=O)(=O)NC(CC(C)C)C(=O)NCCCn2nc(C)cc2C)cc1 (configuration not stated)	-3	2	-1	4	0	11
COc1ccc2[nH]c3c(c2c1)CCN1C(=O)C(CC(=O)NC(C)(C)C)C[C@H](C(=O)N(C(C)C)C(C)C)[C@@]31C (some centres not stated)	-3	-4	-1	-2	4	-21
Cc1cnc(CN(C)C(=O)C2CCC(=O)N(CCc3ccc(Cl)cc3)C2)[nH]1 (configuration not stated)	-1	x	0	1	7	-3
Cc1ccc(NC(=O)C2=NNC(=O)CC2)cc1S(=O)(=O)Nc1ccc(SC(F)F)cc1	-1	7	-3	1	7	5
Cc1cc(C)c2c(N)c(C(=O)N3CCc4ccccc4C3)sc2n1	1	-22	0	12	6	-17
CC(C)C(=O)COc1c2occc2cc2ccc(=O)oc12	-3	-31	0	0	26	-9
SMILES	m5-HT2A agonist	Beta2AR agonist	MC4R ag barr	TAAR1 agonist	MC4R antagonist	TAAR1 antagonist
CN(Cc1ccc(OC(F)F)cc1)C(=O)c1cccc(S(=O)(=O)N2CCN(Cc3ccccc3)CC2)c1	2	4	0	5	6	49*
C=CCNc1nc(Cl)nc(Nc2cc(Cl)ccc2OC)n1	4	12	8.8*	-1	22	3
CSCC(=O)Nc1nc(-c2ccc3c(c2)OCCO3)cs1	0	-9	-1	3	9	1
Cc1ccc(-n2nc3c(N4CCC(C(=O)NCc5ccc(C)o5)CC4)nnc(C)c3c2C)cc1	1	10	-3	-2	14	-41
O=C(CCC(=O)Nc1ccc(F)cc1)N/N=C/c1ccccc1	4	-10	-1	34	18	-6
CC1=C(C(=O)N2CCOCC2)CC(CC(=O)NC(c2ccccc2)c2ccccc2)C(=O)N1Cc1ccc(F)cc1 (configuration not stated)	1	x	-1	3	-3	-8
C/C(=N\Nc1ccc([N+](=O)[O-])cc1)c1ccc(-n2nncc2C)cc1	-10	9	-3	15	1	57*
Oc1[nH]c2ccccc2c1N=Nc1ccccc1F	0	8	0	39*	-4	8
CCN=C1SC(C(=O)Nc2cccc(C)c2)CC(=O)N1CC (configuration not stated)	0	-7	-1	18	5	63*
CCOC(=O)c1c(C)[nH]c(C(=O)COC(=O)c2oc3ccccc3c2C)c1C	-2	0	8.3*	2	-3	-8
COc1ccccc1OCCn1cc(/C=C(\C#N)C(=O)NCc2ccco2)c2ccccc21	-3	-1	1	-1	8	47
Cc1ccc(N2CC(C(=O)N3CCOCC3)CC2=O)cc1Cl (configuration not stated)	-4	1	1	5	-2	-2
CC(/C=N/n1c(-c2ccco2)n[nH]c1=S)=C\c1ccco1	0	-5	-3	-1	2	-14
Cc1cn(-c2cc(NC(=O)c3ccc(C)c(NC(=O)c4cccc(-c5cn[nH]c(=O)c5)c4)c3)cc(C(F)(F)F)c2)cn1	0	78*	-1	x	4	x
O=C(c1ccccc1-c1ccccc1)N1CCN(c2ccccn2)CC1	0	-10	-2	2	-6	-5
COc1ccc(OCC(=O)Nc2cc(S(=O)(=O)N3CCCC3)ccc2Cl)cc1	0	6	9.0*	39*	-2	61*
CC(C)C[C@H](NC(=O)N1CCOCC1)C(=O)N1CCC[C@H]1C(=O)NCc1ccccc1	x	x	x	4	x	-21
